# High-throughput results: PubChem BioAssay, SRMLSC
# Lung fibro prol = blocks proliferation of human lung fibroblasts | viability, % at 10 µM | AID 719 | actives 1.1% (n = 85,000) | LL 47 human lung fibroblast viability, ATP luminescence; stronger effect = lower value;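 active means viability at or below 50% in the single dose screen; inactive means viability above 50%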;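 further: compound exposure lasted 72 h before the ATP readout; 100% = median luminescence of untreated cell-only wells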
#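 Test system: LL 47 human lung fibroblasts / Quantity: 1,150 cells in each well / Medium: IMEM growth medium with 15% fetal bovine serum / Incubation: 72 h compound exposure at 37 °C after overnight plating / Detection: CellTiter-Glo luminescence measuring cellular ATP / Read-out: % viability versus median cells-only luminescence / Benchmarks: cell-only wells, no compound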
# H69AR inhibit = growth inhibitors of human H69AR lung tumor cells; viability, % at 10 µM; H69AR lung tumor viability, ATP luminescence, 72 h; stronger effect = lower value; AID 598; actives 6% (n = 85,000);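 active means viability at or below 40%; inactive means viability above 40%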;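 further: multidrug resistant small cell line overexpressing MRP-1 efflux transporter; 100% = mean luminescence of untreated control wells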
# PTEN del growth = growth suppressors of cells with PTEN tumor suppressor deletion; viability, % at 10 µM; HCT116 PTEN-null viability, CellTiter-Glo, 60 h; stronger effect = lower value; actives 1.2% (n = 140,000); AID 827;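 active means viability at or below a set limit, 4 SD under the median of all tested compounds, cut at about 3.7% in these data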;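 further: PTEN knockout HCT116 line with beta catenin targeted HCT116 as companion control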
# HUVEC inhibit = blocks proliferation of human endothelial cells; HUVEC proliferation, CellTiter-Glo luminescence, 72 h; stronger effect = lower value; viability, % at 10 µM (by protocol); actives 1.1% (n = 86,000); AID 648;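 active means viability at or below 30%; inactive means viability above 30%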;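 further: 100% = median luminescence of DMSO-only cell control wells on each plate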
# HCT116 bCat-KO = beta-catenin-lacking colon tumor cell growth suppression; actives 1.5% (n = 140,000); viability, % at 10 µM; HCT116 beta-catenin knockout viability, CellTiter-Glo, 60 h; stronger effect = lower value;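 active means viability at or under a set limit, the compound median less 4 SD, cut at about 6% in these data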;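 further: 0% = Hyamine 1622 control at 20 µM and 100% = untreated cell control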
# Active calls of the source: *; nt = no result shown. Shown is part of a subset that was picked to be rich in hits.
SMILES,Lung fibro prol,H69AR inhibit,PTEN del growth,HUVEC inhibit,HCT116 bCat-KO
O=C(CSc1ccc2ccccc2c1)NC1CCCc2ccccc21 (stereo not drawn),nt,nt,91.6,nt,90.5
COc1cc2ccc(=O)oc2c(O)c1OCC=C(C)C,99.6,36.7*,93.3,87.8,79.8
O=C(NC1CCCC1)C(c1ccc(F)cc1)N(Cc1ccccc1Cl)C(=O)CCl (stereo not drawn),nt,nt,64.1,nt,60.8
C=CCNc1oc(COc2ccc(C)cc2)nc1C#N,97.1,91.7,103.5,98.3,101.2
O=S(=O)(c1ccc(Cl)cc1)c1snnc1-c1ccccc1,6.5*,1.9*,1.8*,7.5*,2.8*
Clc1cccc(/C=N/Nc2ncnc3ccccc23)c1,nt,nt,7.4,nt,2.8*
Cc1ccnc(NS(=O)(=O)c2ccc(NC(=O)c3cc(-c4ccc(Br)cc4)nc4ccccc34)cc2)n1,nt,nt,55.9,nt,75.2
CC(C)Oc1cccc(-c2cc(C(=O)N3CCN(S(C)(=O)=O)CC3)c3ccccc3n2)c1,96.6,24.1*,77.9,88.7,87.9
CCOc1ccc(-c2nnn(CC(=O)NCc3ccco3)n2)cc1OCC,104.5,67.5,95.0,103.8,93.2
Cc1cc(C(=O)OCC(=O)NCCC(C)C)c2ccccc2n1,105.5,95.4,103.4,100.4,96.6
C#CCn1c(=NC(=O)c2cccs2)sc2cccc(OCC)c21,95.2,22.6*,92.1,78.9,92.1
CCCCOc1ccc(C(=O)C(CN2CCOCC2)c2ccccc2)cc1 (stereo not drawn),92.3,1.0*,2.0*,2.3*,1.9*
O=C1C2C3C=CC(C4CC34)C2C(=O)N1Cc1ccco1 (stereo not drawn),nt,nt,97.8,nt,94.2
CCc1c(C)nc(SC(C(=O)O)c2ccccc2)c(C#N)c1C (stereo not drawn),nt,nt,89.4,nt,97.5
Cc1cccc2cc(CN(Cc3ccccc3)C(=O)c3cccc(F)c3)c(Cl)nc12,nt,nt,63.5,nt,62.6
COc1ccc2cc(CN(CC3COCCO3)S(=O)(=O)c3ccc(Cl)cc3)c(=O)[nH]c2c1 (stereo not drawn),107.5,13.3*,27.0,101.8,20.3
CCOc1ccc(C2C=C(c3ccccc3)Nc3nnnn32)cc1 (stereo not drawn),100.4,32.8*,87.6,58.8,101.0
Cc1ccc([N+](=O)[O-])cc1N(CC(=O)Nc1ccc(S(=O)(=O)Nc2cccc(C(F)(F)F)c2)cc1)S(C)(=O)=O,nt,nt,43.8,nt,54.9
Nc1c2c(nc3ccc(Br)cc13)N(c1ccccc1)CC2,94.4,31.9*,62.5,78.2,75.7
CCOC(=O)N1CC=C2C(C#N)=C(N)C(C#N)(C#N)[C@H](c3ccc(OC(C)C)c(OCC)c3)[C@H]2C1,90.7,36.7*,80.8,79.0,88.8
COc1ccc(C(=O)C(OC(=O)c2ccccc2)c2ccccc2)cc1 (stereo not drawn),nt,nt,89.7,nt,80.2
COc1ccc2cc(C(=O)NCc3ccco3)c(=Nc3ccc(C(=O)O)cc3)oc2c1,93.0,21.4*,81.5,79.2,77.7
Cc1cc(C(=O)N/N=C/c2cccc([N+](=O)[O-])c2)c(C)o1,nt,nt,90.1,nt,82.0
CC(C)C1Cc2c(sc3[nH]c(=S)n(Cc4ccccc4)c(=O)c23)CO1 (stereo not drawn),69.2,25.4*,59.6,7.0*,43.2
CCN1CCN(c2ncc(C(=O)N3CCN(c4ccccc4OC)CC3)c3ccccc23)CC1,105.3,88.7,nt,93.5,nt
SMILES,Lung fibro prol,H69AR inhibit,PTEN del growth,HUVEC inhibit,HCT116 bCat-KO
Clc1ccc(-c2csc(N3CCN(c4ccccc4)CC3)n2)cc1,103.9,39.9*,103.2,75.3,107.2
Cc1c(O)c2cccnc2[nH]c1=O,nt,nt,114.3,nt,99.6
CCOc1ccc(NCc2cc3c(C(C)(C)C)nn(-c4ccccc4)c3[nH]c2=O)cc1,nt,nt,1.2*,nt,2.3*
Cc1cc(Oc2ccccc2)nc(NCc2ccccc2)n1,78.4,52.9,48.4,83.0,62.8
CCOC(=O)c1nn(-c2ccc(OCC)cc2)c2nc(-c3ccco3)c(C#N)c(=O)n12,nt,nt,75.8,nt,76.9
Cc1ccc(S(=O)(=O)Nc2cccc3c2CCCC3)cc1,nt,nt,84.0,nt,97.6
CCOC(=O)c1[nH]c(C)c(C(=O)Nc2ccc(C)c(Cl)c2)c1C,79.5,31.9*,38.4,61.6,46.0
CC1CCc2c(sc3nc(C4CC4)nc(SCC(=O)NCc4ccco4)c23)C1 (stereo not drawn),104.2,71.0,nt,93.5,nt
COc1ccc(C2CCCN2C(=O)Nc2ccccc2)cc1OC (stereo not drawn),95.5,96.6,105.8,101.9,96.7
CSc1nc2ccccc2n1Cc1c(Cl)cccc1Cl,92.5,35.6*,49.3,100.4,43.2
